High-throughput results as filed in PubChem BioAssay.
Many of the other results were omitted from the sample, so hits are more common in it than they were.
Biofilm kill mix: clotrimazole potentiators killing C. albicans biofilm, primary screen, 4-compound mixtures | actives 0.02% (n = 120,000) | inhibition, % at 7.6 µM | C. albicans biofilm persisters + clotrimazole, fluorescence viability; primary screen in compound mixtures of four per well;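 note: compounds exposed to preformed 24 h biofilms for 48 h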
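System: C. albicans CAF4-2 wild-type biofilms; Medium: RPMI/MOPS medium, pH 7.0; Reagent: Clotrimazole, 50 µg/mL; Times: biofilm formation 24 h, compound exposure 48 h, 37 °C; Detection: 2-h Alamar Blue fluorescence, 535/590 nm excitation/emission; Evaluation: percent inhibition of biofilm viability.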
ROMK mod: ROMK potassium channel modulators, primary screen, cell-based, thallium flux, MLSMR library; ATP-sensitive inward rectifier potassium channel 1 (Homo sapiens), P48048; Tet-inducible ROMK, thallium flux fluorescence; actives lie on both sides; B-score at 10 µM; actives 2% (n = 130,000);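 active = signal ratio slope over the read window, or its plate-corrected B-score, at least 3 SD from the plate mean, either direction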;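 note: B-score of the F/F0 ratio slope over 7 to 12 s after thallium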
Target sequence (P48048 whole entry, looked up): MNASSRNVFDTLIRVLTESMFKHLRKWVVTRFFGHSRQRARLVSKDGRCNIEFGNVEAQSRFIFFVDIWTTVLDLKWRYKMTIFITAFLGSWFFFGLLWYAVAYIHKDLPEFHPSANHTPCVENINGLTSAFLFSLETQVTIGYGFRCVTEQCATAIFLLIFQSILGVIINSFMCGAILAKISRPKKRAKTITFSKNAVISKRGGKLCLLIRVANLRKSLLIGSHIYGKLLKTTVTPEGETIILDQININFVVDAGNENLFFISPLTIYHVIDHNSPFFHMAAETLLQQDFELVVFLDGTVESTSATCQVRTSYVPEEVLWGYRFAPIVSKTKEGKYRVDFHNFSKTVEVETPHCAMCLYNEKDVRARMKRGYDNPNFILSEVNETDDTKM
ABCB1 inh: ABCB1 efflux pump inhibitors, primary screen, cell-based, multiplex, flow cytometry, ABCG2 counter-screen; ATP-dependent translocase ABCB1 (Homo sapiens), P08183; CCRF-Adr cells, JC-1 efflux; inhibition, % at 6.6 µM; actives 0.067% (n = 190,000); in the data active = inhibition above about 40%;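 note: higher value means more JC-1 retained so stronger ABCB1 efflux block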
zfTRPN1 agonist: zebrafish TRPN1 channel agonists, primary screen, cell-based, HEK293, calcium fluorescence; transient receptor potential cation channel N1 (TRPN1/NompC), Danio rerio; actives 0.18% (n = 220,000); activation, % at 3 µM; HEK293 zebrafish TRPN1-YFP, Fluo-8 calcium fluorescence; 100% = response to 87 µM carbachol;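 active = activation above its plate's cutoff, the mean activation of test wells on that plate plus 3 SD, cut at about 19% in these data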
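Assay system: Zebrafish TRPN1-YFP in HEK293 cells | Incubation: Dye loading 1 h at 37 °C, then 30 min room temperature | Measured by: Kinetic Fluo-8 fluorescence, ex 470-495, em 515-575 nm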
TRPML3 agonist: human TRPML3 channel agonists, primary screen, cell-based, HEK293 TRPML3-YFP, Fluo-8 calcium fluorescence, 3 µM; Mucolipin-3 (Homo sapiens), Q8TDD5; 100% = the carbachol control signal; activation, % at 3 µM; actives 0.29% (n = 220,000);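 active = activation above its plate's cutoff, the mean activation of the plate's test wells plus 3 SD, cut at about 12% in these data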
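Test system – HEK293 line with stable expression of human TRPML3-YFP channel · Control set – carbachol 87 µM final as high control (100%), DMSO as low control (0%) · Signal – Fluo-8 calcium dye fluorescence, ex 470-495, em 515-575 nm · Incubation – 1-h 37 °C dye load, 5-s basal, 120-s post-compound reads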
ABCG2 inh: ABCG2 efflux pump inhibitors, primary screen, multiplex with ABCB1, IgMXP3 cells, flow cytometry. Broad substrate specificity ATP-binding cassette transporter ABCG2 (Homo sapiens), Q9UNQ0. inhibition, % at 6.6 µM. JC-1 efflux. actives 0.1% (n = 190,000);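 active = inhibition above 80%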
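test system = two drug-resistant human cell lines, ABCG2 and ABCB1 | amount = 3 million cells/mL final, two lines in 1:1 ratio | reagent = JC-1 transporter substrate | doses = one concentration, 6.6 µM final | incubation = 10 min at 25 °C | signal = flow cytometric JC-1 green MFI at 530 nm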
ROMK hit retest: ROMK channel modulator hit retest, confirmation, cell-based, thallium flux, duplicate, resupplied hits | fluorescence ratio; stronger effect = lower value | normalized thallium flux (F/F0 slope) at 10 µM | AID 1917, 2009 | shares compounds with ROMK mod | actives 54% (n = 3,000);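 active = Flux at 10 µM at least 3 SD below or above vehicle control mean in one or both replicates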
Each line names hits and unclear results; the compound was inactive in the other large screens (follow-up assays come after a bar, where shown).

Cc1ccc(OCC(=O)N2CCN(CC3CC4C=CC3C4)CC2)cc1 (stereo unspecified)	ROMK mod -2.1 (no result: Biofilm kill mix) | ROMK hit retest 0.067
CCn1c(O)c(C=Nc2ccc(N3CCOCC3)c(Br)c2)c(=O)n(CC)c1=S	ROMK mod -5.3 (no result: Biofilm kill mix) | ROMK hit retest inactive
CCNc1nc(Cl)nc(NC(C)C)n1	none
O=c1[nH]c(=O)n(-c2ccccc2)c(O)c1/C=C1/C(c2ccccc2)=Nc2ccccc21	ROMK mod -5.4 | ROMK hit retest 0.055
CCCCCCCSc1cc(OC)c(CCNC)cc1OC	none (no result: Biofilm kill mix)
NCC(CC(=O)O)C1CCCCC1 (stereo unspecified)	none (no result: Biofilm kill mix)
COc1ccc(CCNCc2ccc(SC)cc2)cc1	none (no result: Biofilm kill mix, ROMK mod) | ROMK hit retest 0.062
O=C1NC(=O)N(c2ccccc2)C(=O)/C1=C/c1coc2ccc(O)cc2c1=O	none (no result: ROMK mod, ABCB1 inh, ABCG2 inh)
CCCCC1(CCCC)C(=O)NC(=Nc2cccc(C)c2)NC1=O	none (no result: Biofilm kill mix, ROMK mod) | ROMK hit retest 0.052
CCN(CC)c1ccc(/C=C2\C(=O)NC(=S)N(C)C2=O)o1	ROMK mod -6.3 (no result: ABCB1 inh, ABCG2 inh) | ROMK hit retest 0.028
CCn1c(O)c(C=Nc2ccc(N3CCOCC3)cc2)c(=O)n(CC)c1=S	ROMK mod -6.6 (no result: Biofilm kill mix) | ROMK hit retest 0.045
Cn1cccc1/C=C1/C(=O)NC(=O)N(C(C)(C)C)C1=O	ROMK mod 4.2 (no result: ABCB1 inh, ABCG2 inh) | ROMK hit retest inactive
CN1C(=O)N(C)C(=O)C2(Cc3cc([N+](=O)[O-])ccc3N(C)C2c2ccccc2)C1=O (stereo unspecified)	none (no result: ROMK mod)
Cc1ccc(Cn2cc(C=O)c(-c3ccc(C)cc3)n2)cc1	none
COc1ccc(CCNCc2ccc(F)cc2)cc1OC	none (no result: Biofilm kill mix)
COc1cc(/C=C/[N+](=O)[O-])ccc1O	ROMK mod -7 | ROMK hit retest 0.051
CCOC(=O)c1nc2ccccc2c(=O)n1-c1ccc(C)cc1	none (no result: Biofilm kill mix)
c1ccc(-c2nnc(C3CC(c4cccnc4)=NO3)o2)cc1 (stereo unspecified)	none (no result: ROMK mod, ABCB1 inh, zfTRPN1 agonist, TRPML3 agonist, ABCG2 inh)
CCCCOP(=O)(OCCCC)/C(C#N)=C(/C)O	none (no result: Biofilm kill mix)
CCN(CC)c1ccc(C=C2C(=O)N(C)C(=S)N(C)C2=O)o1	none
